Here are results for 17 compounds from PMC11568772 (Drug Design, Development and Therapy, 2024).

The term IC50 denotes the concentration that inhibits the measured activity by half. As a reminder, the inhibition is how much of the control response was suppressed.

The structures appear in SMILES notation.

Assay [1] deals with colorectal (HCT116) carcinoma cell line. In words: MTT cytotoxicity, HCT-116. As to conditions: Homo sapiens, HCT-116, 24 h, read-out: IC50 HCT-116. Format: cell-based.
Assay [2] concerns human cervical (Hela) carcinoma cell line. In words: MTT cytotoxicity, Hela. Conditions: 24 h, read-out: IC50 Hela. It counts as cell-based. In short, it runs like this: (§1)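 Cells were grown in medium with 10% FBS, penicillin/streptomycin, 37°C, 5% CO2, then seeded at 1.0×10^4 cells/well and held 48 h. Test compound was added at 1.56, 3.125, 6.25, 12.5, 25, 50 and 100, for 24 h. MTT (5 mg/mL stock) was added for 4 h, formazan dissolved in DMSO and A570 read. Viability was taken relative to untreated wells. IC50 came from a Boltzmann sigmoidal fit, in triplicate, mean ± SD.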

Assay [3] concerns breast cancer (MCF-7) cell line. Nature of the assay: MTT cytotoxicity, MCF-7. Format: cell-based. Conditions: Homo sapiens, MCF7, 24 h, read-out: IC50 MCF-7. In short, it runs like this: as §1
Assay [4] concerns hepatocellular (HePG2) carcinoma cell line. Nature of the assay: MTT cytotoxicity, HePG-2. It counts as cell-based. As to conditions: Homo sapiens, HepG2, 24 h, read-out: IC50 HePG-2.
Assay [5] concerns HCT-116, HePG-2, HeLa and MCF-7 cells. In words: MTT cytotoxicity summarised over the 4 cancer cell lines. It counts as cell-based. As to conditions: Homo sapiens, read-out: IC50 range of one compound over the cancer cell lines. The procedure, abridged:
as §1

Assay [6] concerns WI-38 normal fibroblast cells. Nature of the assay: MTT cytotoxicity towards normal human cells WI-38. It counts as cell-based. Conditions: WI-38, 24 h, read-out: IC50 WI-38.
The target of the next assay is VEGFR-2 enzyme (Homo sapiens, UniProt P35968). Nature of the assay: VEGFR-2 kinase inhibitory assay. Conditions: for inhibition at 0.01 µM: read-out: % Inhibition 0.01 μM, VEGFR-2 enzyme, 0.01 μM; for inhibition at 0.1 µM: read-out: % Inhibition 0.1 μM, VEGFR-2 enzyme, 0.1 μM; for inhibition at 10 µM: read-out: % Inhibition 10 μM, VEGFR-2 enzyme, 10 μM. Format: biochemical.
VEGFR-2 enzyme, sequence (P35968 20-1356): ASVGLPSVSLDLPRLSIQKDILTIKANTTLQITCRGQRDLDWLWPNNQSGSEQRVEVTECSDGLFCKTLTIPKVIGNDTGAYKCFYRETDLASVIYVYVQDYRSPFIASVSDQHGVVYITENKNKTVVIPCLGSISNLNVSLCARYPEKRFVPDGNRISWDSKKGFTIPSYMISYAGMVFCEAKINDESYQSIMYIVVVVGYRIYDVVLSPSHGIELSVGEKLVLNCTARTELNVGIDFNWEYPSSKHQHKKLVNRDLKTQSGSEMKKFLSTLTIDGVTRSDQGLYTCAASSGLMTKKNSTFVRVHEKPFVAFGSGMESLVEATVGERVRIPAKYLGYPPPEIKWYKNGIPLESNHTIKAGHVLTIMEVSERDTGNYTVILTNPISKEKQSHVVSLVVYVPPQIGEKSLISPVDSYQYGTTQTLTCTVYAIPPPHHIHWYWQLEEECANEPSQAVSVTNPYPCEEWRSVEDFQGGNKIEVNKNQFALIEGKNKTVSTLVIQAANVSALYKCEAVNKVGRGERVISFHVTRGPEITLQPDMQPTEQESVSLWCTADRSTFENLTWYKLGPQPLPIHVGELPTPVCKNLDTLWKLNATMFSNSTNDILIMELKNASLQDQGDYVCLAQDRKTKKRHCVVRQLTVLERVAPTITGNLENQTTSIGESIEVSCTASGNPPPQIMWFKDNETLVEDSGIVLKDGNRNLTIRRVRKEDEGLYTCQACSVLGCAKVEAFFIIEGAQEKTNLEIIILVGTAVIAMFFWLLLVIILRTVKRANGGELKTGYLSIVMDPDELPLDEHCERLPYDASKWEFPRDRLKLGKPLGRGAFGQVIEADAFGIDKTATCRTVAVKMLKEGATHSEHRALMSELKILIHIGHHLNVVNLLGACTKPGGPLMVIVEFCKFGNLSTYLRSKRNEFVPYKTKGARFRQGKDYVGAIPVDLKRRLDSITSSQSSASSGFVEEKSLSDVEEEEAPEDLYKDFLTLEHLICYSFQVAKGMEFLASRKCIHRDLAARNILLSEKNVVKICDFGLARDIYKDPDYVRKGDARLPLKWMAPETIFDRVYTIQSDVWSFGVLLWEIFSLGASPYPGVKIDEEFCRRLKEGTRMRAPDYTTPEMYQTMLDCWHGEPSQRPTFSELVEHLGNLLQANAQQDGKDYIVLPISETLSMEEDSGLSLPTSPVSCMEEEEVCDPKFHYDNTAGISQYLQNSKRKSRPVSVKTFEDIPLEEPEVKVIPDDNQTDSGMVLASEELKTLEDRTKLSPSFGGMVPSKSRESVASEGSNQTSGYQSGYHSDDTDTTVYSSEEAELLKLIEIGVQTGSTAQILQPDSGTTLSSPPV

With `COc1ccc(CNC(=O)NCCSc2nc3ccccc3c(=O)n2-c2ccccc2)cc1` [Compound 5f, 1-(4-Methoxybenzyl)-3-(2-((4-Oxo-3-Phenyl-3,4-Dihydroquinazolin-2-Yl)thio)ethyl)urea], the IC50 is 14.8 ± 1.3 µM in assay [1]; 31.5 ± 2.3 µM in assay [2]; 18.7 ± 1.5 µM in assay [3]; 34.2 ± 2.4 µM in assay [4]; 14.8 to 34.2 µM in assay [5]; 91.4 ± 5.1 µM in assay [6].
On to `O=C(NCCSc1nc2ccccc2c(=O)n1-c1ccccc1)Nc1ccc(Br)cc1` [Compound 5c, 1-(4-Bromophenyl)-3-(2-((4-Oxo-3-Phenyl-3,4-Dihydroquinazolin-2-Yl)thio)ethyl)urea], for which the IC50 in assay [1] is 48.2 ± 3 µM; in assay [2], 67.7 ± 3.9 µM; in assay [3] it was 55.1 ± 3.2 µM; in assay [4], 57.8 ± 3.6 µM; in assay [5], 48.2 to 67.7 µM; in assay [6], over 100 µM.
Take `O=C(NCCSc1nc2ccccc2c(=O)n1-c1ccccc1)Nc1ccc(C(F)(F)F)cc1` [Compound 5d, 1-(2-((4-Oxo-3-Phenyl-3,4-Dihydroquinazolin-2-Yl)thio)ethyl)-3-(4-(Trifluoromethyl)phenyl)urea]: the IC50 is 6.09 ± 2.2 µM in assay [1]; 8.94 ± 0.7 µM in assay [2]; 4.81 ± 0.2 µM in assay [3]; 2.39 ± 0.1 µM in assay [4]; 2.39 to 8.94 µM in assay [5]; 0.274 µM on VEGFR-2 enzyme. For the same compound, in assay [6], the IC50 is 36.3 ± 2.4 µM. In addition, the inhibition at 0.01 µM at VEGFR-2 enzyme stood at 25.5%. Further, at VEGFR-2 enzyme, the inhibition at 0.1 µM was 38.9%. The inhibition at 1 µM on VEGFR-2 enzyme (read-out: % Inhibition 1 μM, VEGFR-2 enzyme, 1 μM) came to 60.4%. The inhibition at 10 µM on VEGFR-2 enzyme is 83.5%. Moreover, the inhibition at 100 µM at VEGFR-2 enzyme (read-out: % Inhibition 100 μM, VEGFR-2 enzyme, 100 μM) stood at 91%.
Turning to `O=C(NCCSc1nc2ccccc2c(=O)n1-c1ccccc1)NCCc1ccccc1` [Compound 5h, 1-(2-((4-Oxo-3-Phenyl-3,4-Dihydroquinazolin-2-Yl)thio)ethyl)-3-Phenethylurea], the IC50 in assay [1] was determined as 5.89 ± 0.3 µM; in assay [2] it was 11.6 ± 0.9 µM; in assay [3] it was 13.9 ± 1.1 µM; in assay [4], 6.74 ± 0.5 µM; at VEGFR-2 enzyme, 0.215 µM; in assay [6], 41.1 ± 2.6 µM. Besides, at VEGFR-2 enzyme (VEGFR-2 enzyme, 1 μM), the “% Inhibition 1 μM” value amounted to 65.78%. Further, the “% Inhibition 100 μM” value at VEGFR-2 enzyme (VEGFR-2 enzyme, 100 μM) came out at 93.07%. The inhibition at 0.01 µM at VEGFR-2 enzyme was 25.3%. Further, the inhibition at 0.1 µM on VEGFR-2 enzyme was 40.1%. At VEGFR-2 enzyme, the inhibition at 10 µM stood at 86.1%.
On to `O=C(NCCSc1nc2cc(Cl)ccc2c(=O)n1-c1ccccc1)NCCc1ccccc1` [Compound 5q, 1-(2-((7-Chloro-4-Oxo-3-Phenyl-3,4-Dihydroquinazolin-2-Yl)thio)ethyl)-3-Phenethylurea], for which the IC50 in assay [1] was 32.5 ± 2.5 µM; in assay [2] it was 45.2 ± 2.7 µM; in assay [3], 24.6 ± 2 µM; in assay [4], 41.6 ± 2.8 µM; in assay [6], 53 ± 3.1 µM.
With `O=C(NCCSc1nc2ccccc2c(=O)n1-c1ccccc1)Nc1ccc(Cl)cc1` [Compound 5b, 1-(4-Chlorophenyl)-3-(2-((4-Oxo-3-Phenyl-3,4-Dihydroquinazolin-2-Yl)thio)ethyl)urea], the IC50 in assay [1] was 77.3 ± 4.2 µM; in assay [2], over 100 µM; in assay [3] it was 92.2 ± 4.7 µM; in assay [4], 88.5 ± 4.8 µM; in assay [5], 77.3 to 100 µM; in assay [6], 64.3 ± 3.7 µM.
`O=C(NCCSc1nc2cc(Cl)ccc2c(=O)n1-c1ccccc1)Nc1ccc(Br)cc1` [Compound 5l, 1-(4-Bromophenyl)-3-(2-((7-Chloro-4-Oxo-3-Phenyl-3,4-Dihydroquinazolin-2-Yl)thio)ethyl)urea]: the IC50 in assay [1] was 28.6 ± 2.3 µM; in assay [2], 49.4 ± 2.9 µM; in assay [3], 37.2 ± 2.5 µM; in assay [4], 44.7 ± 2.9 µM; in assay [5], 28.6 to 49.4 µM; in assay [6] it was over 100 µM.
For the compound `O=C(NCCSc1nc2ccccc2c(=O)n1-c1ccccc1)NCc1ccccc1` [Compound 5e, 1-Benzyl-3-(2-((4-Oxo-3-Phenyl-3,4-Dihydroquinazolin-2-Yl)thio)ethyl)urea], the IC50 in assay [1] was 54.9 ± 3.3 µM; in assay [2], 75.3 ± 4.2 µM; in assay [3] it was 72.8 ± 3.6 µM; in assay [4], 65.7 ± 3.8 µM; in assay [6], over 100 µM.
On to `O=C(NCCSc1nc2cc(Cl)ccc2c(=O)n1-c1ccccc1)NCCc1ccc(Cl)cc1` [Compound 5r, 1-(2-((7-Chloro-4-Oxo-3-Phenyl-3,4-Dihydroquinazolin-2-Yl)thio)ethyl)-3-(4-Chlorophenethyl)urea], for which the IC50 in assay [1] was 13.2 ± 1.1 µM; in assay [2] it was 22.4 ± 1.7 µM; in assay [3], 10.7 ± 0.9 µM; in assay [4], 17.7 ± 1.4 µM; in assay [5], 10.7 to 22.4 µM; in assay [6] it was 74.2 ± 4.1 µM.
Turning to `COc1ccc(CNC(=O)NCCSc2nc3cc(Cl)ccc3c(=O)n2-c2ccccc2)cc1` [Compound 5o, 1-(2-((7-Chloro-4-Oxo-3-Phenyl-3,4-Dihydroquinazolin-2-Yl)thio)ethyl)-3-(4-Methoxybenzyl)urea], the IC50 in assay [1] was 69.3 ± 3.9 µM; in assay [2], 90.2 ± 4.8 µM; in assay [3] it was 86.5 ± 4.2 µM; in assay [4] it was 84.3 ± 4.6 µM; in assay [5], 69.3 to 90.2 µM; in assay [6], 35.9 ± 2.3 µM.
In the case of `COc1ccc(NC(=O)NCCSc2nc3cc(Cl)ccc3c(=O)n2-c2ccccc2)cc1` [Compound 5j, 1-(2-((7-Chloro-4-Oxo-3-Phenyl-3,4-Dihydroquinazolin-2-Yl)thio)ethyl)-3-(4-Methoxyphenyl)urea], the IC50 in assay [1] was 9.51 ± 0.9 µM; in assay [2] it was 19.1 ± 1.4 µM; in assay [3], 16 ± 1.3 µM; in assay [4], 12.3 ± 1 µM; in assay [5], 9.51 to 16 µM; in assay [6] it was 38.5 ± 2.5 µM.
Regarding `COc1ccc(NC(=O)NCCSc2nc3ccccc3c(=O)n2-c2ccccc2)cc1` [Compound 5a, 1-(4-Methoxyphenyl)-3-(2-((4-Oxo-3-Phenyl-3,4-Dihydroquinazolin-2-Yl)thio)ethyl)urea], the concentration for half-maximal inhibition (IC50) is 62.7 ± 3.6 µM in assay [1]; 83.4 ± 4.4 µM in assay [2]; 79.5 ± 3.9 µM in assay [3]; 81.3 ± 4.3 µM in assay [4]; 62.7 to 83.4 µM in assay [5]; 29.4 ± 2.1 µM in assay [6].
In the case of `O=C(NCCSc1nc2cc(Cl)ccc2c(=O)n1-c1ccccc1)NCc1ccccc1` [Compound 5n, 1-Benzyl-3-(2-((7-Chloro-4-Oxo-3-Phenyl-3,4-Dihydroquinazolin-2-Yl)thio)ethyl)urea], the IC50 in assay [1] stood at 44.2 ± 2.8 µM; in assay [2], 61.5 ± 3.7 µM; in assay [3], 48.7 ± 3 µM; in assay [4], 52.4 ± 3.4 µM; in assay [6], 73.6 ± 3.9 µM.
In the case of `O=C(NCCSc1nc2cc(Cl)ccc2c(=O)n1-c1ccccc1)Nc1ccc(C(F)(F)F)cc1` [Compound 5m, 1-(2-((7-Chloro-4-Oxo-3-Phenyl-3,4-Dihydroquinazolin-2-Yl)thio)ethyl)-3-(4-(Trifluoromethyl)phenyl)urea], the IC50 in assay [1] was 18.1 ± 1.5 µM; in assay [2], 27.9 ± 2.1 µM; in assay [3], 21.4 ± 1.8 µM; in assay [4], 30.7 ± 2.2 µM; in assay [5] it was 18.1 to 30.7 µM; in assay [6], 76.3 ± 4.3 µM.
For the compound `O=C(NCCSc1nc2ccccc2c(=O)n1-c1ccccc1)NCc1ccc(Cl)cc1` [Compound 5g, 1-(4-Chlorobenzyl)-3-(2-((4-Oxo-3-Phenyl-3,4-Dihydroquinazolin-2-Yl)thio)ethyl)urea], the IC50 in assay [1] is 35.3 ± 2.6 µM; in assay [2] it was 53.7 ± 3.1 µM; in assay [3] it was 39.6 ± 2.6 µM; in assay [4], 47.2 ± 3.1 µM; in assay [5] it was 35.3 to 53.7 µM; in assay [6], 86 ± 4.8 µM.
With `O=C(NCCSc1nc2ccccc2c(=O)n1-c1ccccc1)NCCc1ccc(Cl)cc1` [Compound 5i, 1-(4-Chlorophenethyl)-3-(2-((4-Oxo-3-Phenyl-3,4-Dihydroquinazolin-2-Yl)thio)ethyl)urea], the IC50 is 39.1 ± 2.7 µM in assay [1]; 58.3 ± 3.3 µM in assay [2]; 43.1 ± 2.8 µM in assay [3]; 49.8 ± 3.2 µM in assay [4]; 39.1 to 58.3 µM in assay [5]; over 100 µM in assay [6].
Regarding `O=C(NCCSc1nc2cc(Cl)ccc2c(=O)n1-c1ccccc1)Nc1ccc(Cl)cc1` [Compound 5k, 1-(2-((7-Chloro-4-Oxo-3-Phenyl-3,4-Dihydroquinazolin-2-Yl)thio)ethyl)-3-(4-Chlorophenyl)urea], the IC50 in assay [1] was 23.4 ± 2.1 µM; in assay [2], 38 ± 2.5 µM; in assay [3], 32.9 ± 2.3 µM; in assay [4] it was 40.9 ± 2.6 µM; in assay [5], 23.4 to 40.9 µM; in assay [6] it was over 100 µM.
